Measured values from ChEMBL document CHEMBL3272019, “Synthesis and some properties and antitumor effects of the actinomycin lactam analog, (di(1-L-alpha, beta-diaminopropionic))actinomycin D1” (1976).
Converted amounts (≈) assume the structure as drawn. The source made the active and inactive calls. The calls are words filed in the database; no cut-off is given here. Starred links: 1 amine or outer side, 2 acyl side, 3 side chain; linkers in the order of their positions; H or OH if unused. Positions of bridges follow the written chain, without caps; N, C: chain ends. Non-standard residues stand in square brackets, D forms with d. Residues, ends and D or L forms follow the SMILES beside them. Chains are numbered I, II in the order given. Actinocin(1to9) = Cc1c2oc3c(C)ccc(C(=O)[*:2])c3nc-2c(C(=O)[*:1])c(N)c1=O; NMeV = CN[C@H](C(=O)O)C(C)C; Sar = CNCC(=O)O

Tests used:
P388 [1] = experiment: Antitumor activity against mouse P388 cells allografted in BDF1 mouse assessed as increase in life span at 0.3 mg/kg/injection, ip administered intermittently on days 1, 5 and 9 measured on day 60; format: functional; conditions: 1440 h, route intraperitoneal
In short: (§1)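 P388 leukaemia: 10⁶ cells implanted ip on day 0 into groups of eight male BDF mice. Dosing was ip daily on days 1–9, on days 1, 5 and 9, or as a single day-1 dose, over four- to fivefold dose ranges. Median survival time (range of deaths) and percent increase in life-span were recorded, with survivors/total counted at day 60.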

B16 [2] = experiment: Antitumor activity against mouse B16 cells allografted in BDF1 mouse assessed as increase in life span at 0.025 mg/kg/injection, ip administered daily for 9 days measured on day 60; format: functional; conditions: route intraperitoneal
In short: (§2)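 B16 melanoma in mice, standard screening method. Schedules were daily on days 1–9, on days 1, 5 and 9, or a single day-1 injection, each over a four- to fivefold dose range. Survival time (range of individual deaths) was recorded, percent increase in life-span computed against untreated controls, and survivors tallied.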

B16 [3] = experiment: Antitumor activity against mouse B16 cells allografted in BDF1 mouse assessed as increase in life span at 0.3 mg/kg/injection, ip administered intermittently on days 1, 5 and 9 measured on day 60; format: functional; conditions: 1440 h, route intraperitoneal; in short: as §2
Homo sapiens [4] = species: Homo sapiens; experiment: Binding affinity to poly[d(DAP-A-T)] (unknown origin) at 14.3 uM by visible and near-UV CD spectrophotometry
In short: (§3)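 Visible and near-UV CD spectra of actinomycin D recorded free and with polynucleotide, in 0.01 M sodium phosphate pH 7.0 at about 23°, in 1-cm tandem cylindrical quartz cells. DNA levels were given as nucleotide phosphorus: PM2 0.54 mM, calf thymus 0.50 mM, poly[d(DAP-A-T)] 0.12 mM and poly[d(DAP-T)] 0.27 mM. Drug concentration was set from the 440 nm extinction coefficient (24450 M⁻¹ cm⁻¹).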

Staphylococcus aureus = experiment: Antibacterial activity against Penicillin-resistant Staphylococcus aureus assessed as growth inhibition; format: functional
L1210 [5] = experiment: Antitumor activity against mouse L1210 cells allografted in BDF1 mouse assessed as mean survival time at 0.4 mg/kg/injection, ip administered as single dose (reference value: 9.6 days); format: functional; conditions: route intraperitoneal
Calf thymus DNA = experiment: Binding affinity to calf thymus DNA at 34.5 uM by visible and near-UV CD spectrophotometry; format: nucleic-acid assay; conditions: Bos taurus; in short: as §3
P388 [6] = experiment: Antitumor activity against mouse P388 cells allografted in BDF1 mouse assessed as mean survival time at 0.3 mg/kg/injection, ip administered intermittently on days 1, 5 and 9 (reference value: 10.5 days); format: functional; conditions: route intraperitoneal; in short: as §1
L1210 [7] = experiment: Antitumor activity against mouse L1210 cells allografted in BDF1 mouse assessed as increase in life span at 0.05 mg/kg/injection, ip administered daily for 9 days; format: functional; conditions: 216 h, route intraperitoneal
B16 [8] = experiment: Antitumor activity against mouse B16 cells allografted in BDF1 mouse assessed as mean survival time at 0.4 mg/kg/injection, ip administered as single dose (reference value: 28 days); format: functional; conditions: route intraperitoneal; in short: as §2
L1210 [9] = experiment: Antitumor activity against mouse L1210 cells allografted in BDF1 mouse assessed as increase in lifespan at 0.3 mg/kg/injection, ip administered intermittently on days 1, 5 and 9; format: functional; conditions: route intraperitoneal
L1210 [10] = experiment: Antitumor activity against mouse L1210 cells allografted in BDF1 mouse assessed as increase in life span at 0.4 mg/kg/injection, ip administered as single dose; format: functional; conditions: route intraperitoneal
P388 [11] = experiment: Antitumor activity against mouse P388 cells allografted in BDF1 mouse assessed as increase in life span at 0.4 mg/kg/injection, ip administered as single dose measured on day 60; format: functional; conditions: 1440 h, route intraperitoneal; in short: as §1
P388 [12] = experiment: Antitumor activity against mouse P388 cells allografted in BDF1 mouse assessed as mean survival time at 0.05 mg/kg/injection, ip administered daily for 9 days (reference value: 10.5 days); format: functional; conditions: route intraperitoneal; in short: as §1
L1210 [13] = experiment: Antitumor activity against mouse L1210 cells allografted in BDF1 mouse assessed as mean survival time at 0.05 mg/kg/injection, ip administered daily for 9 days (reference value: 9.6 days); format: functional; conditions: route intraperitoneal
P388 [14] = experiment: Antitumor activity against mouse P388 cells allografted in BDF1 mouse assessed as increase in life span at 0.05 mg/kg/injection, ip administered daily for 9 days measured on day 60; format: functional; conditions: route intraperitoneal; in short: as §1
Sarcina = experiment: Antibacterial activity against Sarcina subflava assessed as growth inhibition; format: functional
L1210 [15] = experiment: Antitumor activity against mouse L1210 cells allografted in BDF1 mouse assessed as mean survival time at 0.3 mg/kg/injection, ip administered intermittently on days 1, 5 and 9 (reference value: 9.6 days); format: functional; conditions: route intraperitoneal
Homo sapiens [16] = species: Homo sapiens; experiment: Binding affinity to poly[d(DAP-T)] (unknown origin) at 14.3 uM by visible and near-UV CD spectrophotometry; in short: as §3
B16 [17] = experiment: Antitumor activity against mouse B16 cells allografted in BDF1 mouse assessed as mean survival time at 0.025 mg/kg/injection, ip administered daily for 9 days (reference value: 28 days); format: functional; conditions: route intraperitoneal; in short: as §2
P388 [18] = experiment: Antitumor activity against mouse P388 cells allografted in BDF1 mouse assessed as mean survival time at 0.4 mg/kg/injection, ip administered as single dose (reference value: 10.5 days); format: functional; conditions: route intraperitoneal; in short: as §1
Bacillus subtilis = experiment: Antibacterial activity against Bacillus subtilis Marburg assessed as growth inhibition; format: functional
[19] = system: Pseudoalteromonas phage PM2; experiment: Binding affinity to bacteriophage PM2 DNA at 31 uM by visible and near-UV CD spectrophotometry; in short: as §3
B16 [20] = experiment: Antitumor activity against mouse B16 cells allografted in BDF1 mouse assessed as mean survival time at 0.3 mg/kg/injection, ip administered intermittently on days 1, 5 and 9 (reference value: 28 days); format: functional; conditions: route intraperitoneal; in short: as §2
B16 [21] = experiment: Antitumor activity against mouse B16 cells allografted in BDF1 mouse assessed as increase in life span at 0.4 mg/kg/injection, ip administered as single dose measured on day 60; format: functional; conditions: 1440 h, route intraperitoneal; in short: as §2

Cc1c2oc3c(C)ccc(C(=O)N[C@@H]4C(=O)N[C@H](C(C)C)C(=O)N5CCC[C@H]5C(=O)N(C)CC(=O)N(C)[C@@H](C(C)C)C(=O)O[C@@H]4C)c3nc-2c(C(=O)N[C@@H]2C(=O)N[C@H](C(C)C)C(=O)N3CCC[C@H]3C(=O)N(C)CC(=O)N(C)[C@@H](C(C)C)C(=O)O[C@@H]2C)c(N)c1=O [DACTINOMYCIN] (I: T[dV]P[Sar][NMeV] / II: T[dV]P[Sar][NMeV]; ester I:1-I:C, II:1-II:C; linker I:N-II:N via Actinocin(1to9))
ILS at 0.3 mg/kg (P388 [1]): 262%
ILS at 0.025 mg/kg (B16 [2]): 61%
ILS at 0.3 mg/kg (B16 [3]): 48%
Activity (Homo sapiens [4]): Active
MIC (Staphylococcus aureus): 0.05 µg/mL (≈ 0.0398 µM)
MST (L1210 [5]): 12.6 days
Activity (Calf thymus DNA): Active
MST (P388 [6]): 38 days
ILS at 0.05 mg/kg (L1210 [7]): 42%
MST (B16 [8]): 38.5 days
ILS at 0.3 mg/kg (L1210 [9]): 45%
ILS at 0.4 mg/kg (L1210 [10]): 31%
ILS at 0.4 mg/kg (P388 [11]): 110%
MST (P388 [12]): 28.5 days
MST (L1210 [13]): 13.6 days
ILS at 0.05 mg/kg (P388 [14]): 171%
MIC (Sarcina): 0.045 µg/mL (≈ 0.0358 µM)
MST (L1210 [15]): 14 days
Activity (Homo sapiens [16]): Active
MST (B16 [17]): 45 days
MST (P388 [18]): 22 days
MIC (Bacillus subtilis): 0.09 µg/mL (≈ 0.0717 µM)
IC50 (Bacillus subtilis; read-out: ID50 (the source's name)): 0.05 µg/mL (≈ 0.0398 µM)
Activity [19]: Active
MST (B16 [20]): 41.5 days
ILS at 0.4 mg/kg (B16 [21]): 38%
